What was measured:
[1] = target: T1, Cyclin-dependent kinase 2/cyclin E1 (Homo sapiens, UniProt P24941); assay: Concentration required for inhibition of cyclin dependant kinase 2-cyclin E was measured by scintillation proximity assay; assay type: protein-complex assay
In short: (§1)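 Kinase activity was read by scintillation proximity assay against cdk5/p25 and cdk2/cyclin E, with the same final ATP concentration in both assays. ATP Km was measured separately for each enzyme. Each IC50 came from a six-point dose–response curve run in triplicate.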

[2] = Ratio of inhibition of cyclin dependant kinase 2-cyclin E to that of cyclin-dependent kinase 5
In short: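 Selectivity is the cdk2/cyclin E IC50 divided by the cdk5/p25 IC50 (k2/k5). Both IC50s came from six-point triplicate dose–response curves in scintillation proximity assays run at the same final ATP concentration.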

[3] = target: Cyclin-dependent kinase 5 (Homo sapiens, UniProt Q00535); assay: Concentration required for inhibition of cyclin-dependent kinase 5 was measured by scintillation proximity assay; in short: as §1
Cyclin-dependent kinase 5, sequence (Q00535 whole entry): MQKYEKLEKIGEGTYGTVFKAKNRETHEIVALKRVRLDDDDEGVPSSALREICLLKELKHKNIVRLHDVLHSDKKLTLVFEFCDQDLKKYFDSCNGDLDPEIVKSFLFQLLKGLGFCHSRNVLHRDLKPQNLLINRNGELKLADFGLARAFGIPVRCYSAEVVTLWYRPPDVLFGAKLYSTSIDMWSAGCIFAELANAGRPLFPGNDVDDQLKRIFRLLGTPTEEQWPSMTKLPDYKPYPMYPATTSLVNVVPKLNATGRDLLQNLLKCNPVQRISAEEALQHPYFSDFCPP

[4] = target: T1, Cyclin-dependent kinase 2/cyclin E1; assay: Concentration required for 50% inhibition of cyclin dependant kinase 2-cyclin E was measured by scintillation proximity assay; assay type: protein-complex assay; in short: as §1

Row | SMILES | IC50 [1] [nM] | Ratio [2] | IC50 [3] [nM] | IC50 [4] [nM]
1 | O=C(Nc1ccccc1)Nc1ncc(C2CCC2)s1 | 290 | 1.6 | 183 | 
2 | O=C(Cc1ccccc1)Nc1ncc(C2CCCCC2)s1 | 997 | 2.6 | 390 | 
3 | O=C(Cc1ccccc1)Nc1ncc(-c2ccccc2)s1 | 2000 | 1.3 | 1570 | 
4 | Cc1nc2ccc(CC(=O)Nc3ncc(C4CCC4)s3)cc2s1 | 16 | 1.3 | 12 | 
5 | CC(C)c1cnc(NC(=O)c2ccccc2)s1 |  | 0.9 | 1150 | 1020
6 | Cc1cc2ncn(CC(=O)Nc3ncc(C4CCC4)s3)c2cc1C | 26 | 2.2 | 13 | 
7 | CC(C)c1cnc(NC(=O)Cc2ccccc2)s1 |  | 1.5 | 64 | 98
8 | O=C(Cc1ccccc1)Nc1ncc(C2CCCC2)s1 | 155 | 2.4 | 64 | 
9 | CC(=O)c1cnc(NC(=O)Cc2ccccc2)s1 | 4600 | 0.6 | 7670 | 
10 | O=C(Nc1ccc2ncccc2c1)Nc1ncc(C2CCC2)s1 | 167 | 3.8 | 44 | 
11 | CCCCCc1cnc(NC(=O)Cc2ccccc2)s1 | 4120 | 1.2 | 3270 | 
12 | O=C(Cc1ccc2ncccc2c1)Nc1ncc(C2CCC2)s1 | 26 | 2.6 | 10 | 
13 | O=C(Cn1ccc2ccccc21)Nc1ncc(C2CCC2)s1 | 100 | 2.1 | 48 | 
14 | O=C(Nc1ncc(C2CCC2)s1)Nc1cccc2ccncc12 | 55 | 11 | 5 | 
15 | O=C(Cc1cccc2cnccc12)Nc1ncc(C2CCC2)s1 | 70 | 5.4 | 13 | 
16 | O=C(Cc1ccccc1)Nc1ncc(C2=CCCC2)s1 | 6510 | 1 | 6530 | 
17 | CCc1cnc(NC(=O)Cc2ccccc2)s1 |  | 0.7 | 621 | 412

Row | SMILES | IC50 [1] [nM] | Ratio [2] | IC50 [3] [nM] | IC50 [4] [nM]
18 | O=C(Nc1ncc(C2CCC2)s1)Nc1cccc2nn[nH]c12 | 106 |  | 41 | 
19 | O=C(Nc1ccc2cnccc2c1)Nc1ncc(C2CCC2)s1 | 176 | 4 | 44 | 
20 | CC(C)c1cnc(NC(=O)C(=O)c2ccccc2)s1 |  | 2.1 | 4580 | 9770
21 | O=C(Cc1c[nH]c2ccccc12)Nc1ncc(C2CCC2)s1 | 40 | 2.5 | 16 | 
22 | O=C(Cc1ccccc1)Nc1ncc(Br)s1 | 480 | 0.5 | 900 | 
23 | O=C(Cc1ccc2[nH]cnc2c1)Nc1ncc(C2CCC2)s1 | 33 | 4.7 | 7 | 
24 | O=C(Nc1ncc(C2CCC2)s1)Nc1cccc2[nH]nnc12 |  | 2.6 |  | 
25 | CN(C)c1cnc(NC(=O)Cc2ccccc2)s1 | 4810 | 1.2 | 3990 | 
26 | O=C(Nc1ncc(C2CCC2)s1)Nc1cccc2ncccc12 | 43 | 3.3 | 13 | 
27 | CSc1cnc(NC(=O)Cc2ccccc2)s1 | 105 | 1.2 | 91 | 
28 | CC(C)c1cnc(NC(=O)Nc2ccccc2)s1 |  | 2.6 | 102 | 265
29 | O=C(Cc1ccccc1)Nc1ncc(C2CCC2)s1 | 74 | 3 | 25 | 
30 | O=C(Nc1ncc(C2CCC2)s1)Nc1cccc2cnccc12 | 96 | 12 | 8 | 
31 | CC(C)c1cnc(NC(=O)Oc2ccccc2)s1 |  | 0.6 | 1600 | 980
32 | CC(C)C(=O)Nc1ncc(C(C)C)s1 | 318 | 1 | 321 | 
33 | O=C(Nc1ncc(C2CCC2)s1)Nc1cccc2c[nH]nc12 | 650 | 3.4 | 190 | 

— ChEMBL document CHEMBL1138018, “Discovery and SAR of 2-aminothiazole inhibitors of cyclin-dependent kinase 5/p25 as a potential treatment for Alzheimer's disease” (Bioorg Med Chem Lett, 2004)
